ID/g and relative binding affinity (RBA) data for two compounds are collected here from ChEMBL document CHEMBL1126822, “7 alpha-Methyl- and 11 beta-ethoxy-substitution of [125I]-16 alpha-iodoestradiol: effect on estrogen receptor-mediated target tissue uptake” (J Med Chem, 1993).

Series [1] concerns Rattus norvegicus. Put plainly: Tissue uptake (uterus) of [125I]- after administration of [125I]-labeled compound to immature female rats (n=5) in the absence of 60 microg coinjected estradiol after 1 hour. It is filed as ADME, organism-based. Conditions: in vivo. A digest of the protocol:
(§1)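 Immature female Fischer rats, 24 days old, 55-60 g, unanesthetized in retention cages, got HPLC-purified n.c.a. 125I-labeled steroid (3 μCi, 111 kBq) by lateral tail vein. Dose was given in 200 μL saline with 9% ethanol and 1% Tween-80. Deep ether anesthesia, axillary artery cut; tissues KCl-washed, blotted, weighed, gamma-counted as % ID/g; variation as small-sample-corrected %CV.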

Series [2] deals with Rattus norvegicus. Put plainly: Tissue uptake (uterus) of [125I]- after administration of [125I]-labeled compound to immature female rats (n=4) in the absence of 60 microg coinjected estradiol after 2 hours. It is filed as ADME, organism-based. The conditions noted are these: in vivo. The method, boiled down:
as §1

For series [3], the system named is Rattus norvegicus. Briefly: Tissue uptake (thyroid) of [125I]- after administration of [125I]-labeled compound to immature female rats (n=5) in the absence of 60 microg coinjected estradiol after 1 hour. The conditions noted are these: in vivo. In kind it is ADME, organism-based, Thyroid gland. A digest of the protocol: as §1
In series [4] the test system is Rattus norvegicus. Put plainly: Tissue uptake (uterus) of [125I]- after administration of [125I]-labeled compound to immature female rats (n=3) in the absence of 60 microg coinjected estradiol. (24 hours after injection) (% coefficient of variation). Conditions: in vivo. It is filed as ADME, organism-based. The method, boiled down: as §1
For series [5], the system named is Rattus norvegicus. Briefly: Tissue uptake (blood) of [125I]- after administration of [125I]-labeled compound to immature female rats (n=4) in the absence of 60 microg coinjected estradiol after 5 hours. It is filed as ADME, organism-based. The conditions noted are these: in vivo. A digest of the protocol:
(§2)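 Immature female Fischer rats, 24 days old, 55-60 g, unanesthetized in retention cages, given HPLC-purified 125I-labeled steroid (3 μCi, 111 kBq) via lateral tail vein in 200 μL of 9% ethanol-saline with 1% Tween-80. The blocking group was coinjected with 60 μg unlabeled estradiol and sampled at 1 h. Animals were killed under ether at 0.5-24 h. Tissues were KCl-washed, blotted, weighed and gamma-counted. Results are % ID/g, with variation as small-sample-corrected %CV.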

Series [6] has as its system Rattus norvegicus. Briefly: Tissue uptake (liver) of [125I]- after administration of [125I]-labeled compound to immature female rats (n=3) in the absence of 60 microg coinjected estradiol after 0.5 hours. It is filed as ADME, organism-based. Conditions: in vivo. The method, boiled down: as §2
For series [7], the system named is Rattus norvegicus. Briefly: Tissue uptake (thyroid) of [125I]- after administration of [125I]-labeled compound to immature female rats (n=3) in the presence of 60 microg coinjected estradiol after 1 hour. It is filed as ADME, organism-based, Thyroid gland. Conditions: in vivo. The method, boiled down: as §1
Series [8] has as its system Rattus norvegicus. Briefly: Tissue uptake (blood) of [125I]- after administration of [125I]-labeled compound to immature female rats (n=3) in the presence of 60 microg coinjected estradiol after 1 hour. The conditions noted are these: in vivo. It is filed as ADME, organism-based. The method, boiled down:
as §2

Series [9] relates to Rattus norvegicus. Briefly: Tissue uptake (spleen) of [125I]- after administration of [125I]-labeled compound to immature female rats (n=5) in the absence of 60 microg coinjected estradiol after 1 hour. It is filed as ADME, organism-based. The conditions noted are these: in vivo. A digest of the protocol:
as §1

In series [10] the test system is Rattus norvegicus. Put plainly: Tissue uptake (fat) of [125I]- after administration of [125I]-labeled compound to immature female rats (n=3) in the absence of 60 microg coinjected estradiol after 24 hours. Conditions: in vivo. It is filed as ADME, organism-based. A digest of the protocol:
as §2

In series [11] the test system is Rattus norvegicus. Put plainly: Tissue uptake (brain) of [125I]- after administration of [125I]-labeled compound to immature female rats (n=3) in the presence of 60 microg coinjected estradiol after 1 hour. It is filed as ADME, organism-based. The conditions noted are these: in vivo. A digest of the protocol: as §2
Series [12] deals with Rattus norvegicus. Briefly: Tissue uptake (spleen) of [125I]- after administration of [125I]-labeled compound to immature female rats (n=3) in the absence of 60 microg coinjected estradiol after 0.5 hours. In kind it is ADME, organism-based. The conditions noted are these: in vivo. The method, boiled down:
as §1

In series [13] the test system is Rattus norvegicus. Put plainly: Tissue uptake (liver) of [125I]- after administration of [125I]-labeled compound to immature female rats (n=3) in the absence of 60 microg coinjected estradiol after 24 hours. It is filed as ADME, organism-based. Conditions: in vivo. The method, boiled down:
as §2

Series [14] relates to Rattus norvegicus. Briefly: Tissue uptake (blood) of [125I]- after administration of [125I]-labeled compound to immature female rats (n=4) in the absence of 60 microg coinjected estradiol after 2 hours. It is filed as ADME, organism-based. Conditions: in vivo. The method, boiled down: as §2
Series [15] relates to Rattus norvegicus. Put plainly: Tissue uptake (liver) of [125I]- after administration of [125I]-labeled compound to immature female rats (n=4) in the absence of 60 microg coinjected estradiol after 5 hours. It is filed as ADME, organism-based. The conditions noted are these: in vivo. A digest of the protocol:
as §2

The target in series [16] is Estrogen receptor (Mus musculus) (UniProt O08537+P19785). Briefly: Binding affinity at murine estrogen receptor by [3H]estradiol displacement. It is filed as protein assay. The method, boiled down: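 Competitive binding in murine uterine cytoplasmic extracts, incubated 18 h at 0-4 °C with 20 nM [3H]estradiol, with or without competing steroids from 2 nM to 20 μM. RBA = 100 × ratio of competitor to unlabeled estradiol concentration giving 50% competition of specific [3H]estradiol binding. Mean of three experiments with SD.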

Series [17] has as its system Rattus norvegicus. Briefly: Tissue uptake (muscle) of [125I]- after administration of [125I]-labeled compound to immature female rats (n=3) in the absence of 60 microg coinjected estradiol after 24 hours. It is filed as ADME, organism-based. The conditions noted are these: in vivo. The method, boiled down:
as §2

Series [18] relates to Rattus norvegicus. Put plainly: Tissue uptake (fat) of [125I]- after administration of [125I]-labeled compound to immature female rats (n=3) in the absence of 60 microg coinjected estradiol after 0.5 hours. It is filed as ADME, organism-based. The conditions noted are these: in vivo. A digest of the protocol:
as §2

The subject of series [19] is Rattus norvegicus. Put plainly: Tissue uptake (liver) of [125I]- after administration of [125I]-labeled compound to immature female rats (n=5) in the absence of 60 microg coinjected estradiol after 1 hour. It is filed as ADME, organism-based. Conditions: in vivo. A digest of the protocol: as §2
For series [20], the system named is Rattus norvegicus. Briefly: Tissue uptake (kidneys) of [125I]- after administration of [125I]-labeled compound to immature female rats (n=3) in the presence of 60 microg coinjected estradiol after 1 hour. It is filed as ADME, organism-based, Kidney. Conditions: in vivo. The method, boiled down:
as §2

The test system of series [21] is Rattus norvegicus. Briefly: Tissue uptake (spleen) of [125I]- after administration of [125I]-labeled compound to immature female rats (n=4) in the absence of 60 microg coinjected estradiol after 2 hours. Conditions: in vivo. It is filed as ADME, organism-based. A digest of the protocol:
as §1

Series [22] deals with Rattus norvegicus. Briefly: Tissue uptake (fat) of [125I]- after administration of [125I]-labeled compound to immature female rats (n=4) in the absence of 60 microg coinjected estradiol after 2 hours. It is filed as ADME, organism-based. Conditions: in vivo. The method, boiled down: as §2
The test system of series [23] is Rattus norvegicus. Briefly: Tissue uptake (brain) of [125I]- after administration of [125I]-labeled compound to immature female rats (n=4) in the absence of 60 microg coinjected estradiol after 5 hours. In kind it is ADME, organism-based. Conditions: in vivo. The method, boiled down: as §2
Series [24] has as its system Rattus norvegicus. Briefly: Tissue uptake (plasma) of [125I]- after administration of [125I]-labeled compound to immature female rats (n=5) in the absence of 60 microg coinjected estradiol after 1 hour. It is filed as ADME, organism-based. The conditions noted are these: in vivo. A digest of the protocol: as §1
The subject of series [25] is Rattus norvegicus. Put plainly: Tissue uptake (kidneys) of [125I]- after administration of [125I]-labeled compound to immature female rats (n=4) in the absence of 60 microg coinjected estradiol after 5 hours. In kind it is ADME, organism-based, Kidney. Conditions: in vivo. The method, boiled down:
as §2

Series [26] concerns Rattus norvegicus. Briefly: Tissue uptake (plasma) of [125I]- after administration of [125I]-labeled compound to immature female rats (n=3) in the absence of 60 microg coinjected estradiol after 0.5 hours. It is filed as ADME, organism-based. Conditions: in vivo. The method, boiled down: as §2
The subject of series [27] is Rattus norvegicus. Briefly: Tissue uptake (plasma) of [125I]- after administration of [125I]-labeled compound to immature female rats (n=4) in the absence of 60 microg coinjected estradiol after 2 hours. In kind it is ADME, organism-based. Conditions: in vivo. A digest of the protocol: as §2
Series [28] relates to Rattus norvegicus. Put plainly: Tissue uptake (plasma) of [125I]- after administration of [125I]-labeled compound to immature female rats (n=3) in the absence of 60 microg coinjected estradiol after 24 hours. In kind it is ADME, organism-based. The conditions noted are these: in vivo. The method, boiled down:
as §2

Series [29] deals with Rattus norvegicus. Put plainly: Tissue uptake (uterus) of [125I]- after administration of [125I]-labeled compound to immature female rats (n=3) in the absence of 60 microg coinjected estradiol after 24 hours. It is filed as ADME, organism-based. Conditions: in vivo. The method, boiled down: as §1

Chain of Estrogen receptor (Mus musculus) (O08537 whole entry, looked up): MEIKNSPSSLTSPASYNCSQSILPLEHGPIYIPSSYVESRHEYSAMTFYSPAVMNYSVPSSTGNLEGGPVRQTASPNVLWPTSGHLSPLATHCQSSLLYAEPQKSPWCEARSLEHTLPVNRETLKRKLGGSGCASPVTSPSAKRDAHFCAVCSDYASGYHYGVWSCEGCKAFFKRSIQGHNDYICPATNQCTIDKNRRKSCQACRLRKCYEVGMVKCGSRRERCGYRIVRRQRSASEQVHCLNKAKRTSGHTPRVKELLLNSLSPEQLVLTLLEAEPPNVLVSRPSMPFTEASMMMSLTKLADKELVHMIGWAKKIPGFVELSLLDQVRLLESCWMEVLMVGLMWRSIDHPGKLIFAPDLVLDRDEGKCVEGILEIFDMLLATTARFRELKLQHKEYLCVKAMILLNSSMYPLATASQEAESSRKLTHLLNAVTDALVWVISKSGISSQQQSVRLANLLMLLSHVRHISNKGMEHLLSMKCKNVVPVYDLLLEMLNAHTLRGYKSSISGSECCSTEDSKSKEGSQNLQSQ
Chain of Estrogen receptor (Mus musculus) (P19785 whole entry, looked up): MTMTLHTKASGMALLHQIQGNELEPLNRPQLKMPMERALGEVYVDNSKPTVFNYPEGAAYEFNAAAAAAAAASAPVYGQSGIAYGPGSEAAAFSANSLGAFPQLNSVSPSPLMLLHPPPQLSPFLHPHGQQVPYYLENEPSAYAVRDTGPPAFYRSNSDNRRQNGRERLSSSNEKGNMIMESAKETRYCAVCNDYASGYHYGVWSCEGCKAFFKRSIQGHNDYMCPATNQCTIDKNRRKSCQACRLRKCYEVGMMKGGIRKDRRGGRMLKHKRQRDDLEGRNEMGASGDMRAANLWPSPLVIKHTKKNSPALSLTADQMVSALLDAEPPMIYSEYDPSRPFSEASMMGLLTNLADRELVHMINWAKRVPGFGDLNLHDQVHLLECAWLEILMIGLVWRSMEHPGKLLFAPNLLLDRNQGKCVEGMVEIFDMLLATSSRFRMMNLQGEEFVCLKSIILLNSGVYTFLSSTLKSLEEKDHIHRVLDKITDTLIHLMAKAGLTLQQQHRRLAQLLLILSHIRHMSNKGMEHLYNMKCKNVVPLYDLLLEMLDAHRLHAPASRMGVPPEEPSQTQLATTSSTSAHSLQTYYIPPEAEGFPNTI

As for `CCO[C@H]1C[C@]2(C)[C@@H](O)[C@H](I)C[C@H]2[C@@H]2CCc3cc(O)ccc3[C@H]21`, the ID/g is reported as 11.67% with Rattus norvegicus [1]; 13.08% with Rattus norvegicus [2]; 110.96% in the series on Rattus norvegicus [3]; 1.64% in the series on Rattus norvegicus [4]; 0.7% in the series with Rattus norvegicus [5]; 5.91% in the series on Rattus norvegicus [6]. Further, the ID/g with Rattus norvegicus [7] was determined as 156.51%; with Rattus norvegicus [8], 1.09%; with Rattus norvegicus [9], 1.49%; with Rattus norvegicus [10] it was 0.15%; with Rattus norvegicus [11] it was 0.42%; with Rattus norvegicus [12], 1.44%. Also, the ID/g turned out to be 0.96% in the series on Rattus norvegicus [13]; 0.89% with Rattus norvegicus [14]; 2.31% with Rattus norvegicus [15]; 0.13% with Rattus norvegicus [17]; 2.47% in the series on Rattus norvegicus [18]; 3.48% with Rattus norvegicus [19]. Moreover, the ID/g is recorded as 1.61% in the series with Rattus norvegicus [20], 1.76% with Rattus norvegicus [21], 0.94% in the series with Rattus norvegicus [22] and 0.14% in the series with Rattus norvegicus [23]. In series [16], this compound gave a relative binding affinity (RBA) of 16.5.
`C[C@@H]1Cc2cc(O)ccc2[C@H]2CC[C@]3(C)[C@@H](O)[C@H](I)C[C@H]3[C@H]12`: the ID/g with Rattus norvegicus [1] came to 5.25%; with Rattus norvegicus [2] it was 6.35%; in the series with Rattus norvegicus [3], 45.15%; with Rattus norvegicus [6], 1.94%; with Rattus norvegicus [7] it was 43.5%; in the series with Rattus norvegicus [8], 0.33%. Moreover, the ID/g is 0.43% in the series on Rattus norvegicus [9]; 0.58% in the series on Rattus norvegicus [24]; 0.03% in the series with Rattus norvegicus [10]; 0.57% in the series with Rattus norvegicus [12]; 0.13% with Rattus norvegicus [13]; 0.32% in the series with Rattus norvegicus [14]. The ID/g stood at 0.72% with Rattus norvegicus [15]; 0.25% with Rattus norvegicus [25]; 0.01% with Rattus norvegicus [17]; 2.2% in the series with Rattus norvegicus [18]; 1.26% in the series with Rattus norvegicus [19]; 0.68% in the series on Rattus norvegicus [26]. The ID/g in the series with Rattus norvegicus [27] is reported as 0.49%; in the series with Rattus norvegicus [20], 0.51%; in the series with Rattus norvegicus [21] it was 0.33%; with Rattus norvegicus [22], 1.12%; in the series with Rattus norvegicus [28], 0.04%; in the series with Rattus norvegicus [29], 1.64%. The compound also yielded a relative binding affinity (RBA) in series [16] of 55.2.
